Measured values from ChEMBL document CHEMBL1129275, “Synthesis and in vitro and in vivo characteristics of an iodinated analogue of the beta-adrenoceptor antagonist carazolol” (J Med Chem, 1996).

Legend:
[1] = system: Oryctolagus cuniculus; assay: Biodistribution pattern of [123I]- ligand was evaluated in muscle of anesthetized rabbit after Intravenous injection of 50 uCi after 24 hr; assay type: ADME, organism-based, Muscle tissue; details: in vivo
Summary of the method: (§1)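 Male New Zealand white rabbits, 2.5–3.5 kg, anesthetized with 5 mg/kg xylazine plus 30 mg/kg ketamine im. Each received 50 uCi radioligand (specific activity > 5000 Ci/mmol) iv via ear vein. Animals were killed with 200 mg/kg pentobarbital im at the set time. Blood was drawn by intracardiac puncture and organs weighed. Gamma counting was decay-corrected, expressed as %ID x kg body weight/g tissue, mean ± SEM, n = 3/time point.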

[2] = system: Oryctolagus cuniculus; assay: Biodistribution pattern of [123I]- ligand was evaluated in lung of anesthetized rabbit after Intravenous injection of 50 uCi after 2 hr; assay type: ADME, organism-based; details: in vivo; summary of the method: as §1
[3] = system: Oryctolagus cuniculus; assay: Biodistribution pattern of [123I]- ligand was evaluated in left ventricular muscle of anesthetized rabbit after Intravenous injection of 50 uCi after 5 min; assay type: ADME, organism-based, Muscle tissue; details: in vivo; summary of the method: as §1
[4] = system: Oryctolagus cuniculus; assay: Cerebral biodistribution pattern of [123I]- ligand was evaluated in frontal cortex of anesthetized rabbit after Intravenous injection of 50 uCi after 6 hr; assay type: ADME, organism-based; details: in vivo
Summary of the method: (§2)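 Male New Zealand white rabbits (2.5–3.5 kg), anesthetized with xylazine 5 mg/kg plus ketamine 30 mg/kg im, given 50 µCi radioligand (specific activity >5000 Ci/mmol) iv via ear vein. Euthanized at set times by pentobarbital 200 mg/kg im, n = 3/time point. Organs removed and weighed, gamma-counted, decay/weight corrected; expressed as % ID x kg body weight/g tissue, mean ± SEM.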

[5] = system: Oryctolagus cuniculus; assay: Biodistribution pattern of [123I]- ligand was evaluated in right atrial muscle of anesthetized rabbit after Intravenous injection of 50 uCi after 6 hr; assay type: ADME, organism-based, Muscle tissue; details: in vivo; summary of the method: as §2
[6] = system: Oryctolagus cuniculus; assay: Biodistribution pattern of [123I]- ligand was evaluated in lung of anesthetized rabbit after Intravenous injection of 50 uCi after 6 hr; assay type: ADME, organism-based; details: in vivo; summary of the method: as §1
[7] = system: Oryctolagus cuniculus; assay: Biodistribution pattern of [123I]- ligand was evaluated in left atrial muscle of anesthetized rabbit after Intravenous injection of 50 uCi after 4 hr; assay type: ADME, organism-based, Muscle tissue; details: in vivo; summary of the method: as §1
[8] = system: Oryctolagus cuniculus; assay: […] biodistribution pattern of [123I]- ligand was evaluated in kidney of anesthetized rabbit after Intravenous injection of 50 uCi after 24 hr; assay type: ADME, organism-based; details: in vivo; summary of the method: as §2
[9] = system: Oryctolagus cuniculus; assay: Cerebral biodistribution pattern of [123I]- ligand was evaluated in thalamus of anesthetized rabbit after Intravenous injection of 50 uCi after 6 hr; assay type: ADME, organism-based; details: in vivo
Summary of the method: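 Male New Zealand white rabbits (2.5–3.5 kg) anesthetized with xylazine 5 mg/kg plus ketamine 30 mg/kg im; 50 uCi radioligand (specific activity > 5000 Ci/mmol) given iv via ear vein. Euthanized by pentobarbital 200 mg/kg im at set times up to 24 h (n = 3/time point). Brain regions weighed and gamma-counted, decay-corrected, expressed as % ID x kg body weight/g tissue, mean ± SEM.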

[10] = system: Oryctolagus cuniculus; assay: Biodistribution pattern of [123I]- ligand was evaluated in blood of anesthetized rabbit after Intravenous injection of 50 uCi after 5 min; assay type: ADME, organism-based; details: in vivo; summary of the method: as §1
[11] = system: Oryctolagus cuniculus; assay: Cerebral biodistribution pattern of [123I]- ligand was evaluated in thalamus of anesthetized rabbit after Intravenous injection of 50 uCi after 24 hr; assay type: ADME, organism-based; details: in vivo; summary of the method: as §2
[12] = system: Oryctolagus cuniculus; assay: Cerebral biodistribution pattern of [123I]- ligand was evaluated in hypothalamus of anesthetized rabbit after Intravenous injection of 50 uCi after 30 min; assay type: ADME, organism-based; details: in vivo, 0.5 h; summary of the method: as §2
[13] = system: Oryctolagus cuniculus; assay: Cerebral biodistribution pattern of [123I]- ligand was evaluated in striatum of anesthetized rabbit after Intravenous injection of 50 uCi after 24 hr; assay type: ADME, organism-based; details: in vivo; summary of the method: as §2
[14] = system: Oryctolagus cuniculus; assay: […] biodistribution pattern of [123I]- ligand was evaluated in kidney of anesthetized rabbit after Intravenous injection of 50 uCi after 2 hr; assay type: ADME, organism-based; details: in vivo; summary of the method: as §2
[15] = system: Oryctolagus cuniculus; assay: Biodistribution pattern of [123I]- ligand was evaluated in kidney of anesthetized rabbit after Intravenous injection of 50 uCi after 6 hr; assay type: ADME, organism-based; details: in vivo; summary of the method: as §1
[16] = system: Oryctolagus cuniculus; assay: Cerebral biodistribution pattern of [123I]- ligand was evaluated in frontal cortex of anesthetized rabbit after Intravenous injection of 50 uCi after 24 hr; assay type: ADME, organism-based; details: in vivo; summary of the method: as §2
[17] = system: Oryctolagus cuniculus; assay: Cerebral biodistribution pattern of [123I]- ligand was evaluated in striatum of anesthetized rabbit after Intravenous injection of 50 uCi after 6 hr; assay type: ADME, organism-based; details: in vivo; summary of the method: as §2
[18] = system: Oryctolagus cuniculus; assay: Biodistribution pattern of [123I]- ligand was evaluated in fat of anesthetized rabbit after Intravenous injection of 50 uCi after 5 min; assay type: ADME, organism-based, Adipose tissue; details: in vivo; summary of the method: as §1
[19] = system: Oryctolagus cuniculus; assay: Cerebral biodistribution pattern of [123I]- ligand was evaluated in frontal cortex of anesthetized rabbit after Intravenous injection of 50 uCi after 4 hr; assay type: ADME, organism-based; details: in vivo; summary of the method: as §2
[20] = system: Oryctolagus cuniculus; assay: Biodistribution pattern of [123I]- ligand was evaluated in liver of anesthetized rabbit after Intravenous injection of 50 uCi after 30 min; assay type: ADME, organism-based; details: in vivo, 0.5 h; summary of the method: as §1
[21] = system: Oryctolagus cuniculus; assay: Biodistribution pattern of [123I]- ligand was evaluated in intestine of anesthetized rabbit after Intravenous injection of 50 uCi after 24 hr; assay type: ADME, organism-based; details: in vivo; summary of the method: as §1
[22] = system: Oryctolagus cuniculus; assay: Cerebral biodistribution pattern of [123I]- ligand was evaluated in thalamus of anesthetized rabbit after Intravenous injection of 50 uCi after 30 min; assay type: ADME, organism-based; details: in vivo, 0.5 h; summary of the method: as §2
[23] = system: Oryctolagus cuniculus; assay: Biodistribution pattern of [123I]- ligand was evaluated in fat of anesthetized rabbit after Intravenous injection of 50 uCi after 1 hr; assay type: ADME, organism-based, Adipose tissue; details: in vivo; summary of the method: as §1
[24] = system: Oryctolagus cuniculus; assay: Cerebral biodistribution pattern of [123I]- ligand was evaluated in hypothalamus of anesthetized rabbit after Intravenous injection of 50 uCi after 24 hr; assay type: ADME, organism-based; details: in vivo; summary of the method: as §2
[25] = system: Oryctolagus cuniculus; assay: Biodistribution pattern of [123I]- ligand was evaluated in muscle of anesthetized rabbit after Intravenous injection of 50 uCi after 4 hr; assay type: ADME, organism-based, Muscle tissue; details: in vivo; summary of the method: as §1
[26] = system: Oryctolagus cuniculus; assay: Biodistribution pattern of [123I]- ligand was evaluated in right ventricular muscle of anesthetized rabbit after Intravenous injection of 50 uCi after 2 hr; assay type: ADME, organism-based, Muscle tissue; details: in vivo; summary of the method: as §2
[27] = system: Oryctolagus cuniculus; assay: Biodistribution pattern of [123I]- ligand was evaluated in blood of anesthetized rabbit after Intravenous injection of 50 uCi after 2 hr; assay type: ADME, organism-based; details: in vivo; summary of the method: as §1
[28] = system: Oryctolagus cuniculus; assay: Biodistribution pattern of [123I]- ligand was evaluated in fat of anesthetized rabbit after Intravenous injection of 50 uCi after 24 hr; assay type: ADME, organism-based, Adipose tissue; details: in vivo; summary of the method: as §1
[29] = system: Oryctolagus cuniculus; assay: Biodistribution pattern of [123I]- ligand was evaluated in left atrial muscle of anesthetized rabbit after Intravenous injection of 50 uCi after 5 min; assay type: ADME, organism-based, Muscle tissue; details: in vivo; summary of the method: as §1
[30] = system: Oryctolagus cuniculus; assay: Biodistribution pattern of [123I]- ligand was evaluated in muscle of anesthetized rabbit after Intravenous injection of 50 uCi after 1 hr; assay type: ADME, organism-based, Muscle tissue; details: in vivo; summary of the method: as §1
[31] = system: Oryctolagus cuniculus; assay: Biodistribution pattern of [123I]- ligand was evaluated in fat of anesthetized rabbit after Intravenous injection of 50 uCi after 2 hr; assay type: ADME, organism-based, Adipose tissue; details: in vivo; summary of the method: as §1
[32] = system: Oryctolagus cuniculus; assay: Cerebral biodistribution pattern of [123I]- ligand was evaluated in cerebellum of anesthetized rabbit after Intravenous injection of 50 uCi after 2 hr; assay type: ADME, organism-based; details: in vivo; summary of the method: as §2
[33] = system: Oryctolagus cuniculus; assay: Cerebral biodistribution pattern of [123I]- ligand was evaluated in hypothalamus of anesthetized rabbit after Intravenous injection of 50 uCi after 5 min; assay type: ADME, organism-based; details: in vivo; summary of the method: as §2
[34] = system: Oryctolagus cuniculus; assay: Biodistribution pattern of [123I]- ligand was evaluated in intestine of anesthetized rabbit after Intravenous injection of 50 uCi after 4 hr; assay type: ADME, organism-based; details: in vivo; summary of the method: as §1
[35] = system: Oryctolagus cuniculus; assay: Biodistribution pattern of [123I]- ligand was evaluated in fat of anesthetized rabbit after Intravenous injection of 50 uCi after 4 hr; assay type: ADME, organism-based, Adipose tissue; details: in vivo; summary of the method: as §1
[36] = system: Oryctolagus cuniculus; assay: Cerebral biodistribution pattern of [123I]- ligand was evaluated in hypothalamus of anesthetized rabbit after Intravenous injection of 50 uCi after 6 hr; assay type: ADME, organism-based; details: in vivo; summary of the method: as §2

SMILES: CC(C)(/C=C/I)NC[C@H](O)COc1cccc2[nH]c3ccccc3c12
- ID x kg of body weight/g of tissue [1]: 0.05%
- ID x kg of body weight/g of tissue [2]: 1.29%
- ID x kg of body weight/g of tissue [3]: 0.52%
- ID x kg of body weight/g of tissue [4]: 0.05%
- ID x kg of body weight/g of tissue [5]: 0.07%
- ID x kg of body weight/g of tissue [6]: 0.71%
- ID x kg of body weight/g of tissue [7]: 0.11%
- ID x kg of body weight/g of tissue [8]: 0.02%
- ID x kg of body weight/g of tissue [9]: 0.03%
- ID x kg of body weight/g of tissue [10]: 0.03%
- ID x kg of body weight/g of tissue [11]: 0.02%
- ID x kg of body weight/g of tissue [12]: 0.09%
- ID x kg of body weight/g of tissue [13]: 0.02%
- ID x kg of body weight/g of tissue [14]: 0.11%
- ID x kg of body weight/g of tissue [15]: 0.04%
- ID x kg of body weight/g of tissue [16]: 0.01%
- ID x kg of body weight/g of tissue [17]: 0.04%
- ID x kg of body weight/g of tissue [18]: 0.008%
- ID x kg of body weight/g of tissue [19]: 0.06%
- ID x kg of body weight/g of tissue [20]: 0.19%
- ID x kg of body weight/g of tissue [21]: 0.02%
- ID x kg of body weight/g of tissue [22]: < 0.1%
- ID x kg of body weight/g of tissue [23]: 0.06%
- ID x kg of body weight/g of tissue [24]: 0.02%
- ID x kg of body weight/g of tissue [25]: 0.04%
- ID x kg of body weight/g of tissue [26]: 0.18%
- ID x kg of body weight/g of tissue [27]: 0.01%
- ID x kg of body weight/g of tissue [28]: 0.01%
- ID x kg of body weight/g of tissue [29]: 0.36%
- ID x kg of body weight/g of tissue [30]: 0.07%
- ID x kg of body weight/g of tissue [31]: 0.04%
- ID x kg of body weight/g of tissue [32]: 0.15%
- ID x kg of body weight/g of tissue [33]: 0.25%
- ID x kg of body weight/g of tissue [34]: 0.06%
- ID x kg of body weight/g of tissue [35]: 0.02%
- ID x kg of body weight/g of tissue [36]: 0.03%
